Data on seven compounds can be found in ChEMBL document CHEMBL1154492, “Synthesis and activity of fibrillogenesis peptide inhibitors related to the 17-21 beta-amyloid sequence” (Eur J Med Chem, 2009).

Activity calls are given as the source filed them. The calls are words filed in the database; no cut-off is given here. Residues, ends and D or L forms follow the SMILES beside them.

The nature of data set [1]: Inhibition of amyloid beta (1 to 40) fibril formation by thioflavin T fluorescent dye assay. Put shortly: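 Aβ1-40 fractions were dissolved in 30 mM Tris/HCl pH 7.4 at 20 °C, with or without a 10-fold molar excess of inhibitor. Aliquots taken at 0.5, 1.5, 6, 8, 15 and 24 h went into ThT in 50 mM Tris/HCl pH 8.0. Fluorescence was read at 485 nm (excitation 450 nm) at 20 °C. Percent inhibition is relative to the parent pentapeptide. Three experiments, each sample in triplicate.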

Data set [2] in a line: Chemical stability assessed as compound remaining after proteolytic cleavage after 2 hrs in presence of chymotrypsin. The data set is classed as physicochemical. The conditions noted are these: read-out: Stability. Put shortly:
(§1)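 Each peptide at 0.76 mg/mL was incubated in PBS with 0.1 mg/mL chymotrypsin. Intact-peptide peak area was compared with an equivalent sample incubated in PBS alone.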

The nature of data set [3]: Chemical stability assessed as compound remaining after proteolytic cleavage after 20 hrs in presence of chymotrypsin. Conditions: read-out: Stability. The data set is classed as physicochemical. Put shortly: as §1
The nature of data set [4]: Inhibition of amyloid beta (1 to 40) aggregation assessed as inhibition of protofbril formation. The gist of the method: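 Lyophilised Aβ1-40 was incubated in 30 mM Tris/HCl pH 7.4 at 20 °C, with or without a 10-fold molar excess of inhibitor. Aliquots taken at 30 min and 24 h were frozen, lyophilised, gold sputter-coated and imaged by scanning electron microscopy for protofibrils.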

In the case of `CC(=O)N[C@@H](CC(C)C)C(=O)N1CC[C@H]1C(=O)N[C@@H](Cc1ccccc1)C(=O)N[C@@H](Cc1ccccc1)C(=O)N[C@@H](CC(=O)O)C(N)=O` (HELM PEPTIDE1{[ac].L.[O=C([C@@H]1CCN1[*:1])[*:2]].F.F.D.[am]}$$$$V2.0), the outcome in data set [1] was Active. For the same compound, in data set [2], the remaining at 2 h stood at 35%. In data set [3], the remaining at 20 h came to 15%.
In the case of `CC(=O)N[C@@H](CC(C)C)C(=O)N1CCC[C@H]1CS(=O)(=O)N[C@@H](Cc1ccccc1)C(=O)N[C@@H](Cc1ccccc1)C(=O)N[C@@H](CC(=O)O)C(N)=O`, the remaining at 2 h in data set [2] was determined as 35%. Moreover, in data set [3], the remaining at 20 h stood at 15%.
For `CC(=O)N[C@@H](CC(C)C)C(=O)N1C[C@@H](c2ccccc2)[C@@H]1C(=O)N[C@@H](Cc1ccccc1)C(=O)N[C@@H](Cc1ccccc1)C(=O)N[C@@H](CC(=O)O)C(N)=O` (HELM PEPTIDE1{[ac].L.[O=C([C@H]1[C@H](c2ccccc2)CN1[*:1])[*:2]].F.F.D.[am]}$$$$V2.0) the same measures were 35% and 15%.
For the compound `CC(C)C[C@H](NS(=O)(=O)CCN(C)C)C(=O)N1CCC[C@H]1C(=O)N[C@@H](Cc1ccccc1)C(=O)N[C@@H](Cc1ccccc1)C(=O)N[C@@H](CC(=O)O)C(N)=O` (HELM PEPTIDE1{[CN(C)CCS(=O)(=O)[*:2]].L.P.F.F.D.[am]}$$$$V2.0), the result in data set [1] and in data set [4] was Active. Further, in data set [2], the remaining at 2 h came out at 70%. Further, in data set [3], the remaining at 20 h amounted to 55%.
Take `CC(=O)N[C@@H](CC(C)C)C(=O)N1CCC[C@H]1CC(=O)N[C@@H](Cc1ccccc1)C(=O)N[C@@H](Cc1ccccc1)C(=O)N[C@@H](CC(=O)O)C(N)=O` (HELM PEPTIDE1{[ac].L.[O=C(C[C@@H]1CCCN1[*:1])[*:2]].F.F.D.[am]}$$$$V2.0): in data set [2], the remaining at 2 h worked out at 35%. Moreover, the remaining at 20 h in data set [3] is 15%.
On to Ac-LPFFDLPFFD-NH2, for which the result in data set [1] was Active. Besides, the remaining at 2 h in data set [2] worked out at 22%.
Regarding Ac-LPFFD-NH2, in data set [2], the remaining at 2 h came to 12%.
